Source: ChEMBL document CHEMBL1938385, “Identification of Trypanosoma brucei leucyl-tRNA synthetase inhibitors by pharmacophore- and docking-based virtual screening and synthesis” (Bioorg Med Chem, 2012)

Experiments:
[1] = Inhibition of Trypanosoma brucei LeuRS preincubated for 20 mins prior to reaction initiation by aminoacylation assay
Procedure, shortened: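 Enzyme, compound, tRNA and 0.003 mCi/mL [¹⁴C]-leucine were incubated 20 min at 37 °C, then 4 mM ATP was added to start the reaction. Precipitated [¹⁴C]-Leu-tRNA^Leu on dried filter paper was measured by scintillation counting.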

[2] = Inhibition of Staphylococcus aureus LeuRS
[3] = Inhibition of human LeuRS
[4] = Inhibition of Escherichia coli LeuRS

Row | Structure (SMILES) | IC50 [1] [µM] | further results
1 | COc1ccc(C(=O)C2=C(O)C(=O)N(CCc3c[nH]c4ccccc34)C2c2ccc(C(C)C)cc2)cc1 (stereo unspecified) | 90.5 | 
2 | COc1ccc(C(=O)C2=C(O)C(=O)N(CCc3c[nH]c4ccccc34)C2c2cccc(F)c2)cc1 (stereo unspecified) | 170 | 
3 | COc1ccc(C(=O)C2=C(O)C(=O)N(CCc3c[nH]c4ccccc34)C2c2ccccc2F)cc1 (stereo unspecified) | 269 | 
4 | COc1ccc(C(=O)C2=C(O)C(=O)N(CCc3c[nH]c4ccccc34)C2c2ccc(F)cc2)cc1 (stereo unspecified) | 64.7 | 
5 | COc1ccc(C(=O)C2=C(O)C(=O)N(CCc3c[nH]c4ccccc34)C2c2ccccc2Cl)cc1 (stereo unspecified) | 125 | 
6 | COc1ccc(C(=O)C2=C(O)C(=O)N(CCc3c[nH]c4ccccc34)C2c2ccc(Cl)cc2)cc1 (stereo unspecified) | 86.9 | 
7 | COc1ccc(C(=O)C2=C(O)C(=O)N(CCc3c[nH]c4ccccc34)C2c2ccccc2)cc1 (stereo unspecified) | 260 | 
8 | COc1ccc(C(=O)C2=C(O)C(=O)N(CCc3c[nH]c4ccccc34)C2c2ccc(C)cc2)cc1 (stereo unspecified) | 117 | 
9 | CCc1ccc(C2C(C(=O)c3ccc(OC)cc3)=C(O)C(=O)N2CCc2c[nH]c3ccccc23)cc1 (stereo unspecified) | 71.4 | 
10 | COc1ccc(C(=O)C2=C(O)C(=O)N(CCc3c[nH]c4ccccc34)C2c2ccc(OC)cc2)cc1 (stereo unspecified) | 334 | 
11 | COc1ccc(C(=O)C2=C(O)C(=O)N(CCc3c[nH]c4ccccc34)C2c2ccccc2OC)cc1 (stereo unspecified) | 190 | 
12 | COc1ccccc1C1C(C(=O)c2ccc(Cl)cc2)=C(O)C(=O)N1CCc1c[nH]c2ccccc12 (stereo unspecified) | 107 | 
13 | O=C(C1=C(O)C(=O)N(CCc2c[nH]c3ccccc23)C1c1cccc(O)c1)c1ccc(Cl)cc1 (stereo unspecified) | 588 | 
14 | O=C(C1=C(O)C(=O)N(CCc2c[nH]c3ccccc23)C1c1ccc(Cl)cc1)c1ccc(F)cc1 (stereo unspecified) | > 1000 | 
15 | O=C(C1=C(O)C(=O)N(CCc2c[nH]c3ccccc23)C1c1ccccc1)c1ccc(F)cc1 (stereo unspecified) | > 1000 | 
16 | O=C(C1=C(O)C(=O)N(CCc2c[nH]c3ccccc23)C1c1cccc(F)c1)c1ccccc1 (stereo unspecified) | > 1000 | 
17 | CCc1ccc(C2C(C(=O)c3ccc(OC)cc3)=C(O)C(=O)N2CCCNC(=O)OC(C)(C)C)cc1 (stereo unspecified) | 269 | 
18 | CCc1ccc(C2C(C(=O)c3ccc(OC)cc3)=C(O)C(=O)N2c2ccc(CNC(=O)OC(C)(C)C)cc2)cc1 (stereo unspecified) | 102 | 
19 | CCc1ccc(C2C(C(=O)c3ccc(OC)cc3)=C(O)C(=O)N2CCCNC(=O)CC(C)C)cc1 (stereo unspecified) | > 1000 | 
20 | CCc1ccc(C2C(C(=O)c3ccc(OC)cc3)=C(O)C(=O)N2Cc2ccc3c(c2)OCO3)cc1 (stereo unspecified) | 174 | 
21 | CCc1ccc(C2C(C(=O)c3ccc(OC)cc3)=C(O)C(=O)N2Cc2ccc(C(=O)O)cc2)cc1 (stereo unspecified) | 656 | 

Row | Structure (SMILES) | IC50 [1] [µM] | further results
22 | CCc1ccc(C2C(C(=O)c3ccc(OC)cc3)=C(O)C(=O)N2CCCn2ccnc2)cc1 (stereo unspecified) | 716 | 
23 | CCc1ccc(C2C(C(=O)c3ccc(OC)cc3)=C(O)C(=O)N2CCCN)cc1 (stereo unspecified) | > 1000 | 
24 | CCc1ccc(C2C(C(=O)c3ccc(OC)cc3)=C(O)C(=O)N2c2ccc(CN)cc2)cc1 (stereo unspecified) | > 1000 | 
25 | COc1ccc(C(=O)C2=C(O)C(=O)N(CCc3c[nH]c4ccccc34)C2c2ccc(C(F)(F)F)cc2)cc1 (stereo unspecified) | 68.1 | 
26 | COc1ccc(C(=O)C2=C(O)C(=O)N(CCc3c[nH]c4ccccc34)C2c2ccc(C(C)(C)C)cc2)cc1 (stereo unspecified) | 94.5 | 
27 | CCCCc1ccc(C2C(C(=O)c3ccc(OC)cc3)=C(O)C(=O)N2CCc2c[nH]c3ccccc23)cc1 (stereo unspecified) | 43.9 | 
28 | COc1ccc(C(=O)C2=C(O)C(=O)N(CCc3c[nH]c4ccccc34)C2c2ccc(CC(C)C)cc2)cc1 (stereo unspecified) | 31.9 | 
29 | COc1ccc(C(=O)C2=C(O)C(=O)N(CCc3c[nH]c4ccccc34)C2c2ccc(-c3ccccc3)cc2)cc1 (stereo unspecified) | 43.1 | 
30 | COc1ccc(C(=O)C2=C(O)C(=O)N(CCc3c[nH]c4ccccc34)C2c2ccc3ccccc3c2)cc1 (stereo unspecified) | 85.5 | 
31 | COc1ccc(C(=O)C2=C(O)C(=O)N(CCc3c[nH]c4ccccc34)C2c2ccc(F)cc2Br)cc1 (stereo unspecified) | 110 | 
32 | CCCCCC1C(C(=O)c2ccc(OC)cc2)=C(O)C(=O)N1CCc1c[nH]c2ccccc12 (stereo unspecified) | 111 | 
33 | CC(C)Cc1ccc(C2C(C(=O)c3ccc(Cl)cc3)=C(O)C(=O)N2CCc2c[nH]c3ccccc23)cc1 (stereo unspecified) | 41 | 
34 | CC(C)Cc1ccc(C2C(C(=O)c3ccc(F)cc3F)=C(O)C(=O)N2CCc2c[nH]c3ccccc23)cc1 (stereo unspecified) | 175 | 
35 | CCc1ccc(C2C(C(=O)c3cccc4ccccc34)=C(O)C(=O)N2CCc2c[nH]c3ccccc23)cc1 (stereo unspecified) | 80 | 
36 | CC[C@H](C)[C@H](N)C(=O)NS(=O)(=O)OC[C@H]1O[C@@H](c2nc(-c3ccccc3)ns2)[C@H](O)[C@@H]1O |  | IC50 [2]: > 20 µM; IC50 [3]: 200 µM; IC50 [4]: 1 µM
37 | CC(C)C[C@H](N)C(=O)NS(=O)(=O)OC[C@H]1O[C@@H](c2nc(-c3ccc(Oc4ccccc4)cc3)ns2)[C@H](O)[C@@H]1O |  | IC50 [2]: 0.054 µM; IC50 [3]: 0.6 µM; IC50 [4]: 0.0016 µM
38 | CC(C)C[C@H](N)C(=O)NS(=O)(=O)OC[C@H]1O[C@@H](c2nc(CCc3cccc(Oc4ccccc4)c3)ns2)[C@H](O)[C@@H]1O |  | IC50 [2]: 0.1 µM; IC50 [3]: 1.15 µM; IC50 [4]: 0.006 µM
39 | CC(C)C[C@H](N)C(=O)NS(=O)(=O)OC[C@H]1O[C@@H](c2nc(CCc3ccccc3)ns2)[C@H](O)[C@@H]1O |  | IC50 [2]: 0.09 µM; IC50 [3]: 0.73 µM; IC50 [4]: < 0.002 µM
40 | CC[C@H](C)[C@H](N)C(=O)NS(=O)(=O)OCc1oc(-c2nc(-c3ccccc3)cs2)c(O)c1O |  | IC50 [3]: 0.6 µM; IC50 [4]: 0.0016 µM
41 | CC[C@H](C)[C@H](N)C(=O)NS(=O)(=O)CC(=O)O[C@H]1CC[C@H]2C(C(N)=O)=CN(C)C[C@@H]12 |  | IC50 [2]: 0.42 µM
42 | CC[C@H](C)[C@H](N)C(=O)NS(=O)(=O)CC(=O)N[C@]1(C(=O)OC)[C@@H]2CN(C)C=C(C(N)=O)[C@@H]2C[C@@H]1O |  | IC50 [2]: 186 µM
